Test results from ChEMBL document CHEMBL1629583, “Establishment of in vitro susceptibility testing methodologies and comparative activities of piperacillin in combination with the penem {beta}-lactamase inhibitor BLI-489” (2009).
In brackets after ≈: the same amount, converted by molar mass.

Tests used:
Format in all cases: functional
[1] = system: Escherichia coli; assay: Antimicrobial activity against Escherichia coli clinical isolate after 18 to 22 hrs by broth microdilution method in presence of beta-lactamase inhibitor BLI-489
How it was run: (§1)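 CLSI broth microdilution in Mueller-Hinton II broth. Serial dilutions of piperacillin were tested with BLI-489 held at a constant 4 μg/ml. Inoculum was 10^5 CFU/ml. Plates were incubated 18 to 22 h at 35°C in ambient air. MIC was the lowest concentration giving complete growth inhibition by unaided eye.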

[2] = system: Streptococcus pneumoniae; assay: Antimicrobial activity against penicillin-resistant Streptococcus pneumoniae clinical isolate after 18 to 22 hrs by broth microdilution method in presence of beta-lactamase inhibitor Tazobactam
How it was run: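 CLSI broth microdilution in Mueller-Hinton II broth with 5% lysed horse blood. Antibiotic in serial dilution with the β-lactamase inhibitor held at a constant 4 μg/ml. Inoculum 10^5 CFU/ml. Incubated 18 to 22 h at 35°C in ambient air. MIC is the lowest concentration with no growth visible to the eye.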

[3] = system: Escherichia coli; assay: Antimicrobial activity against AmpC beta-lactamase-producing Escherichia coli clinical isolate after 18 to 22 hrs by broth microdilution method in presence of beta-lactamase inhibitor Tazobactam
How it was run: (§2)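 Piperacillin-tazobactam was tested on recent clinical isolates by CLSI broth microdilution in Mueller-Hinton II broth, with tazobactam at constant 4 μg/ml. Wells held 10^5 CFU/ml and were incubated 18 to 22 h at 35°C in ambient air. MIC was the lowest concentration with no growth visible to the unaided eye.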

[4] = system: Citrobacter freundii; assay: Antimicrobial activity against Citrobacter freundii clinical isolate after 18 to 22 hrs by broth microdilution method in presence of beta-lactamase inhibitor Tazobactam; how it was run: as §2
[5] = system: Proteus mirabilis; assay: Antimicrobial activity against Proteus mirabilis clinical isolate after 18 to 22 hrs by broth microdilution method in presence of beta-lactamase inhibitor Tazobactam
How it was run: (§3)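 Piperacillin-tazobactam was tested by CLSI broth microdilution in Mueller-Hinton II broth against clinical isolates. Inoculum was 10^5 CFU/ml, with 18 to 22 h incubation at 35°C in ambient air. MIC was read as the lowest concentration completely inhibiting visible growth.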

[6] = system: Acinetobacter haemolyticus; assay: Antimicrobial activity against Acinetobacter haemolyticus clinical isolate after 18 to 22 hrs by broth microdilution method in presence of beta-lactamase inhibitor BLI-489
How it was run: (§4)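 CLSI broth microdilution in Mueller-Hinton II broth. Piperacillin serial dilutions were combined with BLI-489 held constant at 4 μg/ml. Inoculum was 10^5 CFU/ml. Plates were incubated 18 to 22 h at 35°C in ambient air. MIC was the lowest concentration completely inhibiting growth seen by the unaided eye. Piperacillin-tazobactam interpretive criteria were applied.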

[7] = system: Staphylococcus aureus; assay: Antimicrobial activity against methicillin-resistant Staphylococcus aureus clinical isolate after 18 to 22 hrs by broth microdilution method in presence of beta-lactamase inhibitor Tazobactam
How it was run: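 CLSI broth microdilution in Mueller-Hinton II broth. Antibiotic in serial dilution with the β-lactamase inhibitor held at a constant 4 μg/ml. Inoculum 10^5 CFU/ml. Incubated 18 to 22 h at 35°C in ambient air.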

[8] = system: Escherichia coli; assay: Antimicrobial activity against AmpC beta-lactamase-producing Escherichia coli clinical isolate after 18 to 22 hrs by broth microdilution method in presence of beta-lactamase inhibitor BLI-489; how it was run: as §4
[9] = system: Providencia rettgeri; assay: Antimicrobial activity against Providencia rettgeri clinical isolate after 18 to 22 hrs by broth microdilution method in presence of beta-lactamase inhibitor Tazobactam; how it was run: as §3
[10] = system: Moraxella catarrhalis; assay: Antimicrobial activity against Moraxella catarrhalis clinical isolate after 18 to 22 hrs by broth microdilution method in presence of beta-lactamase inhibitor BLI-489; how it was run: as §1
[11] = system: Enterobacter cloacae; assay: Antimicrobial activity against AmpC beta-lactamase-producing Enterobacter cloacae clinical isolate after 18 to 22 hrs by broth microdilution method in presence of beta-lactamase inhibitor BLI-489; how it was run: as §4
[12] = system: Escherichia coli; assay: Antimicrobial activity against Escherichia coli clinical isolate after 18 to 22 hrs by broth microdilution method in presence of beta-lactamase inhibitor Tazobactam
[13] = system: Parvimonas micra; assay: Antimicrobial activity against Peptostreptococcus micros clinical isolate after 18 to 22 hrs by broth microdilution method
[14] = system: Serratia marcescens; assay: Antimicrobial activity against AmpC beta-lactamase-producing Serratia marcescens clinical isolate after 18 to 22 hrs by broth microdilution method in presence of beta-lactamase inhibitor BLI-489; how it was run: as §4
[15] = system: Bacteroides fragilis; assay: Antimicrobial activity against Bacteroides fragilis clinical isolate after 18 to 22 hrs by broth microdilution method in presence of beta-lactamase inhibitor Tazobactam
[16] = system: Staphylococcus haemolyticus; assay: Antimicrobial activity against Staphylococcus haemolyticus clinical isolate after 18 to 22 hrs by broth microdilution method in presence of beta-lactamase inhibitor Tazobactam; how it was run: as §3
[17] = system: Acinetobacter calcoaceticus; assay: Antimicrobial activity against Acinetobacter calcoaceticus clinical isolate after 18 to 22 hrs by broth microdilution method in presence of beta-lactamase inhibitor BLI-489; how it was run: as §4
[18] = system: Acinetobacter baumannii; assay: Antimicrobial activity against Acinetobacter baumannii clinical isolate after 18 to 22 hrs by broth microdilution method in presence of beta-lactamase inhibitor Tazobactam; how it was run: as §2
[19] = system: Streptococcus agalactiae; assay: Antimicrobial activity against Streptococcus agalactiae clinical isolate after 18 to 22 hrs by broth microdilution method in presence of beta-lactamase inhibitor BLI-489
How it was run: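 Streptococci were tested by CLSI broth microdilution in Mueller-Hinton II broth plus 5% lysed horse blood. Piperacillin dilutions contained a constant 4 μg/ml BLI-489. Inoculum was 10^5 CFU/ml, incubated 18 to 22 h at 35°C in air. MIC was the lowest concentration with no visible growth.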

[20] = system: Klebsiella pneumoniae; assay: Antimicrobial activity against class A extended spectrum beta-lactamase- producing Klebsiella pneumoniae clinical isolate after 18 to 22 hrs by broth microdilution method in presence of beta-lactamase inhibitor BLI-489
How it was run: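 Piperacillin serially diluted with BLI-489 held at a constant 4 μg/ml, by CLSI broth microdilution in Mueller-Hinton II broth. Inoculum was 10^5 CFU/ml. Plates were incubated 18 to 22 h at 35°C in ambient air. MIC was the lowest concentration completely inhibiting growth seen by the unaided eye.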

[21] = system: Providencia rettgeri; assay: Antimicrobial activity against Providencia rettgeri clinical isolate after 18 to 22 hrs by broth microdilution method in presence of beta-lactamase inhibitor BLI-489; how it was run: as §1
[22] = system: Bacteroides uniformis; assay: Antimicrobial activity against Bacteroides uniformis clinical isolate after 18 to 22 hrs by broth microdilution method in presence of beta-lactamase inhibitor Tazobactam

Work on `CCN1CCN(C(=O)N[C@@H](C(=O)N[C@@H]2C(=O)N3[C@@H]2SC(C)(C)[C@@H]3C(=O)O)c2ccccc2)C(=O)C1=O` [PIPERACILLIN] yielded an MIC50 [1] of 64 µg/mL, an MIC90 [1] of 128 µg/mL and an MIC50 [2] of 2 µg/mL. It also gave an MIC90 [2] of 4 µg/mL, an MIC50 [3] of 4 µg/mL and an MIC90 [3] of 8 µg/mL. It also gave an MIC50 [4] of 64 µg/mL, an MIC90 [4] of 128 µg/mL and an MIC50 [5] of 0.25 µg/mL. The MIC90 [5] was 2 µg/mL, the MIC50 [6] was 4 µg/mL and the MIC90 [6] was 16 µg/mL. It also gave an MIC50 [7] of 64 µg/mL, an MIC50 [8] of 2 µg/mL and an MIC90 [8] of 16 µg/mL. For the same compound, the MIC50 [9] was 2 µg/mL, the MIC90 [9] was 16 µg/mL and the MIC [10] was at most 0.004 µg/mL. For the same compound, the MIC50 [10] was at most 0.004 µg/mL, the MIC90 [10] was 0.015 µg/mL and the MIC50 [11] was 2 µg/mL. The MIC90 [11] was 8 µg/mL, the MIC50 [12] was 2 µg/mL and the MIC90 [12] was 2 µg/mL. It also gave an MIC50 [13] of 0.12 µg/mL (≈ 0.232 µM), an MIC90 [13] of 0.25 µg/mL (≈ 0.483 µM) and an MIC50 [14] of 2 µg/mL. The MIC90 [14] was 8 µg/mL, the MIC50 [15] was 0.06 µg/mL and the MIC90 [15] was 0.25 µg/mL. It also gave an MIC50 [16] of 32 µg/mL, an MIC90 [16] of over 128 µg/mL and an MIC50 [17] of over 128 µg/mL. It also gave an MIC90 [17] of over 128 µg/mL, an MIC50 [18] of over 128 µg/mL and an MIC90 [18] of over 128 µg/mL. For the same compound, the MIC50 [19] was at most 0.004 µg/mL, the MIC90 [19] was 0.03 µg/mL and the MIC50 [20] was 16 µg/mL. The MIC90 [20] was 32 µg/mL, the MIC50 [21] was 1 µg/mL and the MIC90 [21] was 8 µg/mL. It also gave an MIC50 [22] of 0.5 µg/mL and an MIC90 [22] of 4 µg/mL.
